These results are taken from publication PMC8148075 (Acta Pharmaceutica Sinica. B, 2020).

One may read the IC50 as the midpoint of a concentration-inhibition curve. Lower therefore signals inhibition by little substance.

Peptide text beside a SMILES is read from it. * marks the point of attachment. Cbz = O=C(OCc1ccccc1)*; CH2F = FC*

For series [1], the system named is EC9706 cells. Nature of the series: Clonogenic assay, EC9706. In kind it is cell-based, human. In a few lines:
(§1)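 Cells in RPMI-1640 with 10% FBS at 37 °C, 5% CO2, seeded at 1 × 10³ cells/well in 6-well plates. Exposed to test compound (0, 5, 10 μmol/L) and grown 7 days. Colonies rinsed with PBS three times, fixed in 4% paraformaldehyde for 20 min, stained with 1% crystal violet for 30 min, then counted. Three independent experiments.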

Series [2] concerns NRF2, HO-1. Nature of the series: Western blot of NRF2. In kind it is cell-based, human. To be noted: ECa109 and EC9706 cells.
Series [3] relates to ECa109 cells. Nature of the series: CCK-8 cell proliferation assay, ECa109. In kind it is cell-based, human. To be noted: for IC50: Homo sapiens. In a few lines: (§2)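 Cells were kept in RPMI-1640 with 10% FBS, penicillin and streptomycin at 37 °C and 5% CO2. They were seeded in 96-well plates and exposed to the test compound over graded concentrations (e.g., 0–80 μmol/L) for 24, 48 or 72 h, alone or with modulators. CCK-8 reagent was then added, and optical density was read after a further 4 h. n = 3.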

In series [4] the test system is ECa109 xenografts. Nature of the series: ECa109 xenograft in nude mice, anti-tumor efficiency. In kind it is in vivo, athymic BALB/c male nude mice. To be noted: ECa109 xenograft tumors, Fig. 7D. In a few lines:
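Male athymic BALB/c nude mice (4–6 weeks old, acclimatised 1 week) received 1 × 10^7 ECa109 cells in 0.2 mL PBS subcutaneously into the right flank. At 90–120 mm3, mice were randomised (n = 5): saline, test compound 5 mg/kg, autophagy inhibitor 60 mg/kg, or combination, i.p. every other day for two weeks. Paraffin sections of fixed tumours were TUNEL-stained; brown positive cells were counted per 1500 tumour cells.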

Series [5] has as its system mRFP-GFP-LC3 puncta (autophagosomes, autolysosomes). Nature of the series: mRFP-GFP-LC3 adenovirus autophagy flux, confocal microscopy. In kind it is cell-based, human. Conditions: ECa109 and EC9706 cells, SFN 10 μmol/L or bafilomycin A1 100 nmol/L, 24 h, Fig. 3D. Summed up:
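ECa109 and EC9706 cells (3 × 10⁵/well) were infected with mRFP-GFP-LC3 adenovirus for 48 h, then replated on glass-bottom dishes at 1 × 10⁴ cells/well. Treated with 10 μmol/L test compound or 100 nmol/L bafilomycin A1 for 24 h, fixed in 4% paraformaldehyde for 20 min and imaged by confocal microscopy. Yellow (green+red) puncta were scored as autophagosomes and red as autolysosomes, n = 3.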

The test system of series [6] is LC3, P62, NRF2, HO-1, BCL-2, BAX, cleaved-caspase 9. Nature of the series: Western blot of tumor tissues from xenograft mice. In kind it is in vivo, athymic BALB/c male nude mice. To be noted: SFN 5 mg/kg, Fig. 7G. Summed up:
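Male athymic BALB/c nude mice, 4–6 weeks old, received 1 × 10⁷ ECa109 cells in 0.2 mL PBS s.c. in the right flank. […] Excised tumors were stored at −80 °C and immunoblotted (ECL detection), n = 3.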
(In general: A western blot detects proteins with antibodies after separation by electrophoresis.)

The subject of series [7] is Het-1A cells. Nature of the series: CCK-8 cell proliferation assay, Het-1A. In kind it is cell-based. To be noted: Homo sapiens.
For series [8], the system named is LC3B-II, P62, ATG3, ATG5, ATG7. Nature of the series: Western blot of autophagy proteins in ESCC cells. In kind it is cell-based, human. To be noted: ECa109 and EC9706 cells.
Series [9] in a line: Toxicity evaluation in xenograft mice. The series is classed as in vivo, athymic BALB/c male nude mice. To be noted: for HCT / HGB / MCH / MCHC / MCV / MPV / PLT / RBC / RDW / WBC: blood of xenograft mice, end of treatment; for Toxicity to nude mice (overall): therapeutic doses: SFN 5 mg/kg, CQ 60 mg/kg i.p. every other day, two weeks.
Series [10] relates to EC9706 cells. Nature of the series: CCK-8 cell proliferation assay, EC9706. In kind it is cell-based, human. Conditions: for IC50: Homo sapiens. In a few lines: as §2
On the technique in general: Formazan colour is commonly taken as a measure of viable cells.

In series [11] the test system is ECa109 cells. Nature of the series: Clonogenic assay, ECa109. The series is classed as cell-based, human. In a few lines:
as §1

Series [12] relates to cleaved-caspase 9, BAX, BCL-2. Nature of the series: Western blot of apoptotic markers in ESCC cells. The series is classed as cell-based, human. To be noted: ECa109 and EC9706 cells, SFN 10 μmol/L, 0-24 h, Fig. 2B. Summed up:
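ECa109 and EC9706 cells were exposed to 10 μmol/L test compound for 0, 3, 6, 12 and 24 h. Equal protein (30 μg) was separated by SDS-PAGE and transferred to nitrocellulose. Membranes were blocked in 5% skimmed milk for 2 h at room temperature, given primary antibody overnight at 4 °C and secondary antibody for 2 h. Detection by ECL, bands quantified by densitometry, n = 3.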

The subject of series [13] is EC9706 cells. Nature of the series: Annexin V-FITC/PI flow cytometry apoptosis assay, EC9706. To be noted: EC9706, CQ 20 μmol/L alone, 72 h, Fig. 5D. The series is classed as cell-based, human. In general terms: In flow cytometry, cells or beads pass a laser one at a time.
Series [14] relates to ECa109 cells. Nature of the series: Annexin V-FITC/PI flow cytometry apoptosis assay, ECa109. Conditions: ECa109, CQ 20 μmol/L alone, 72 h, Fig. 5D. In kind it is cell-based, human.
Setting [15] is: organ weight/body weight × 100, xenograft mice, SFN 5 mg/kg, CQ 60 mg/kg i.p.

In the case of `C[S+]([O-])CCCCN=C=S` (stereo not shown) [SFN, Sulforaphane], the “Effect on colony formation” value in [1] (EC9706, SFN 5 and 10 μmol/L, 7 days, Fig. 1C) is “significantly inhibited the colony formation”. Besides, the “Expression of NRF2 in nucleus” value in series [2] (SFN 5 and 10 μmol/L, Fig. 4B) was “increased the expression of NRF2 in nucleus”. Further, inhibition in [3] (ECa-109, 24 h) was half-maximal at 47.4 ± 1.68 µM (IC50). The same compound showed an IC50 in [3] (ECa-109, 48 h) of 20.8 ± 1.32 µM. The IC50 in [3] (ECa-109, 72 h) came out at 15.2 ± 1.18 µM. In addition, the “TUNEL positive cells in tumor tissue compared with control” value in series [4] was “large number of TUNEL positive cells”. In addition, the “Fluorescent puncta (yellow = autophagosomes, red = autolysosomes)” value in series [5] is “many yellow puncta and red puncta”. Further, the “LC3B-II and P62 expression in tumors compared to control” value in series [6] is “increased of LC3B-Ⅱ and decreased P62 expression”. The compound further registered an IC50 in [7] (48 h) of 34.1 ± 1.53 µM. The same compound yielded an IC50 in series [7] (72 h) of 21.3 ± 1.33 µM. Also, in [8] (SFN 10 μmol/L, 0-24 h, Fig. 3A), the “Expression of LC3B-II and P62” value was “increased LC3B-II and decreased P62”. In series [8] (SFN 10 μmol/L, 0-24 h, Fig. 4A), the “Expression of ATG3, ATG5 and ATG7” value is “no changes”. In addition, in [9] (SFN 5 mg/kg, CQ 60 mg/kg i.p.), the HCT was found to be 42.62 ± 4.07%, the HGB is given as 139.00 ± 13.78 g/L, the MCH stood at 15.20 ± 0.65 pg and the MCHC was 326.17 ± 3.82 g/L. Besides, in series [9] (SFN 5 mg/kg, CQ 60 mg/kg i.p.), the MCV turned out to be 49.62 ± 0.55 fL, the MPV is on record as 6.62 ± 0.17 fL, the PLT is given as 867.83 ± 134.68 × 10^9/L and the RBC was 8.59 ± 0.83 × 10^12/L. In series [9] (SFN 5 mg/kg, CQ 60 mg/kg i.p.), the RDW was found to be 16.18 ± 0.08% and the WBC was 4.18 ± 0.48 × 10^9/L. For the same compound, in series [9] (setting [15]), the “Relative organ weight, heart” value is listed as 0.63 ± 0.13%; the “Relative organ weight, left kidney” value was 0.84 ± 0.19%; the “Relative organ weight, liver” value is reported as 6.74 ± 0.35%; the “Relative organ weight, lung” value is reported as 0.72 ± 0.19%. Moreover, in series [9] (setting [15]), the “Relative organ weight, right kidney” value worked out at 0.98 ± 0.17% and the “Relative organ weight, spleen” value came out at 0.79 ± 0.14%. For the same compound, the “Toxicity to nude mice (overall)” value in series [9] is recorded as “no obvious toxicity”. Moreover, in series [10] (EC9706, 24 h), the IC50 worked out at 75.3 ± 1.88 µM. Besides, in series [10] (EC9706, 48 h), the IC50 was 41 ± 1.7 µM. Moreover, in [10] (EC9706, 72 h), the concentration for half-maximal inhibition (IC50) came to 17.5 ± 1.24 µM. The “Effect on colony formation” value in series [11] (ECa109, SFN 5 and 10 μmol/L, 7 days, Fig. 1C) was “significantly inhibited the colony formation”. Also, the “Level of cleaved-caspase 9” value in series [12] is “increased the levels of cleaved-caspase 9 in a time-dependent manner”.

Regarding `CCN(CC)CCCC(C)Nc1ccnc2cc(Cl)ccc12` (stereo not shown) [CQ, chloroquine, reference compound], the “Effect of CQ on SFN-induced NRF2 in nucleus” value in series [2] (CQ 20 μmol/L combined with SFN 10 μmol/L, 48 h, Fig. 5F) was “markedly inhibited the activation of SFN to NRF2”. In addition, in series [13], the “Effect on cell apoptosis” value is “no obvious effects on cell apoptosis”. Also, in series [8] (CQ 20 μmol/L alone, Fig. 3C), the “Expression of LC3B-II and P62” value was “promoted expression LC3B-II and P62”. For the same compound, the “Effect on cell apoptosis” value in series [14] is on record as “no obvious effects on cell apoptosis”. Further, in [9] (SFN 5 mg/kg, CQ 60 mg/kg i.p.), the HCT was 43.05 ± 1.75%, the HGB stood at 140.67 ± 6.31 g/L, the MCH is 15.28 ± 0.28 pg and the MCHC stood at 326.67 ± 4.50 g/L. In series [9] (SFN 5 mg/kg, CQ 60 mg/kg i.p.), the MCV worked out at 50.10 ± 0.78 fL, the MPV worked out at 6.52 ± 0.13 fL, the PLT was 941.00 ± 45.99 × 10^9/L and the RBC is 8.60 ± 0.38 × 10^12/L. In addition, in [9] (SFN 5 mg/kg, CQ 60 mg/kg i.p.), the RDW is 16.38 ± 0.08% and the WBC was 4.71 ± 0.99 × 10^9/L. The “Toxicity to nude mice (overall)” value in [9] is on record as “no obvious toxicity”.

As for `COC(=O)C[C@H](NC(=O)[C@H](C)NC(=O)[C@@H](NC(=O)OCc1ccccc1)C(C)C)C(=O)CF` [Z-VAD-FMK, reference compound] (Cbz-Val-Ala-Asp(OMe)-CH2F), the “Effect on cell proliferation (CCK-8)” value is “no obvious effects on cell proliferation” in [3] (ECa109, Z-VAD-FMK 20 μmol/L alone, 48 h, Fig. 2C) and “no obvious effects on cell proliferation” in series [10] (EC9706, Z-VAD-FMK 20 μmol/L alone, 48 h, Fig. 2C).

On to `Cc1ccccc1C(=O)N1CCc2cc(-c3nc(NC(=O)Cc4ccc5c(c4)OCO5)sc3C)ccc21` [ML385, reference compound], for which the “Effect on colony formation” value in series [1] (EC9706, ML385, 7 days, Fig. 4F) is “significantly inhibited cell viability and colony formation”; in [11] (ECa109, ML385, 7 days, Fig. 4F), “significantly inhibited cell viability and colony formation”. Also, the “Expression of NRF2 and HO-1” value in series [2] (ML385 5-30 μmol/L, Fig. 4C) was “decreased expression of NRF2 and HO-1 in a dose-dependent manner”. In addition, the “Effect on cell viability (CCK-8)” value is listed as “significantly inhibited cell viability” in series [3] (ECa109, ML385 0-200 μmol/L, 48 and 72 h, Fig. 4E); “significantly inhibited cell viability” in series [10] (EC9706, ML385 0-200 μmol/L, 48 and 72 h, Fig. 4E). In addition, the “Expression of LC3B-II and P62” value in series [8] (ML385 20 μmol/L alone, Fig. 4D) was “inhibited LC3B-II and promoted P62 expression”.

Regarding `CO/C1=C\C(C)=C\[C@@H](C)[C@@H](O)[C@@H](C)C/C(C)=C/C=C/[C@H](OC)[C@@H]([C@@H](C)[C@@H](O)[C@H](C)[C@@]2(O)C[C@@H](O)[C@H](C)[C@@H](C(C)C)O2)OC1=O` [bafilomycin A1, reference compound], the “Fluorescent puncta (yellow = autophagosomes, red = autolysosomes)” value in series [5] is given as “many yellow puncta”.
